Sampled rows, rich in hits. Any-hit rate of the full collection: about 3.1%.
KCNQ1 act – potentiators or activators of human KCNQ1 potassium channel. actives 0.35% (n = 310,000). CHO-K1 KCNQ1, thallium flux FluxOR fluorescence; hits give high values. B-score at 10 µM;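 active = fluorescence ratio B-score, a plate-corrected score, at least three library SD, with initial intensity B-score within 5 SD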
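Doses: Single concentration per compound, DMSO matched to controls | Test system: KCNQ1-transfected CHO-K1 cells | Timing: 90 min dye loading and 20 min compound exposure, both at room temperature | Measured by: Kinetic FluxOR thallium fluorescence, 10-s 1-Hz baseline, 110-s post-stimulus read | Medium: Assay buffer with matched DMSO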
KCNQ1 inh – inhibitors of human KCNQ1 potassium channel. P51787. CHO-K1 KCNQ1, FluxOR thallium flux fluorescence; hits give high values. B-score at 10 µM. actives 1.3% (n = 310,000). AID 2642;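 active = compounds whose thallium flux B-score, printed positive for inhibition, exceeds three library SD while starting fluorescence stays within three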;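 also: channel opened by potassium depolarization with thallium stimulus after 20 min compound exposure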
KCNK9 block – human KCNK9 channel inhibition; HEK293 KCNK9, FluxOR thallium flux fluorescence; hits give low values; B-score at 10 µM; actives 1.2% (n = 310,000); AID 488922;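 active = ratio B-score over 3 SD below the library mean, with starting fluorescence within 5 SD of its mean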;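 also: negative B-score means less thallium flux so channel inhibition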
KCNK3 inh – human KCNK3 channel inhibition, primary screen. O14649. CHO-KCNK3 thallium flux, FluxOR fluorescence; hits give low values. B-score at 10 µM. actives 0.84% (n = 340,000). AID 602410;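 active = B-score under library mean minus 4 SD, starting fluorescence ratio at most library mean plus 5 SD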;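 also: more negative B-score means stronger inhibition of thallium flux through KCNK3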
hERG protect – shields human hERG channel from block by proarrhythmic agents; Q12809; CHO-hERG, FluxOR thallium flux, dofetilide IC70 present; activation (rescue from dofetilide block), less the hit threshold, % at 10 µM; actives 0.51% (n = 310,000); AID 1511;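 active = activation above the mean of controls blocked by dofetilide plus 5 SD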;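 also: thallium influx through hERG after potassium depolarization seen as dye fluorescence rise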
KCNK9 inh conf – human KCNK9 inhibitor confirmation | actives 43% (n = 4,900) | shares compounds with KCNK9 block | inhibition, % at 10 µM | HEK293 KCNK9 cells, FluxOR thallium flux fluorescence;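 active = thallium signal inhibited by more than 5 SD of the compound-free buffer control wells, on both duplicate plates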;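 also: 0% = assay buffer control wells without compound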
Kir2-1 spec – selectivity of KCNK9 modulators against mouse Kir2.1; shares compounds with KCNK9 block; Kir2.1 cells, FluxOR thallium flux fluorescence; inhibition, % at 10 µM; actives 4% (n = 4,900); AID 492993;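 active = thallium signal drop more than 5 SD beyond the mean of the no-compound control wells, seen in both duplicate plates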;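 also: signal is fluorescence rise after thallium addition divided by baseline fluorescence; plate controls were assay buffer only for no effect and full block by chlorpromazine control for full effect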
Target sequence (P35561 whole entry, looked up): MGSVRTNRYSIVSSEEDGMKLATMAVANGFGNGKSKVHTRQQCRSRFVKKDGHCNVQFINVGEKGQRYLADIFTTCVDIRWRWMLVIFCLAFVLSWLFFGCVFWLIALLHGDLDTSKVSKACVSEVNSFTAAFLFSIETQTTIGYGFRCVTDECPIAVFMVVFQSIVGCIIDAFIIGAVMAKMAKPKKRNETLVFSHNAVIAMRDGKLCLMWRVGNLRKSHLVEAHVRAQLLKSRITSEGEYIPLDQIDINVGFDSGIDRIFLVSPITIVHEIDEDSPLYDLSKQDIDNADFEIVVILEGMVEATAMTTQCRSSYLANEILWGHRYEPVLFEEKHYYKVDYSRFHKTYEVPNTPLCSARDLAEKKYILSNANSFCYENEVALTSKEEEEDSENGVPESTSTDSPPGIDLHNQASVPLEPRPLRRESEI
KCNK9 uninduced – non-induced cell nonspecific activity of KCNK9 modulators; shares compounds with KCNK9 block; non-induced KCNK9-HEK293, FluxOR thallium flux; inhibition, % at 10 µM; actives 40% (n = 4,900); AID 492997;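 active = thallium signal drop beyond 5 SD of the untreated control mean, on both duplicate plates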;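 also: plate controls were buffer only IC0 wells for no effect and SID17386958 at its maximal inhibitory level for full effect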
The depositor's hits bear a star; i = inactive; nt = not tested or not shown.

SMILES	KCNQ1 act	KCNQ1 inh	KCNK9 block	KCNK3 inh	hERG protect	KCNK9 inh conf	Kir2-1 spec	KCNK9 uninduced
Oc1ccccc1CN1CCCC(N2CCN(c3cccc(C(F)(F)F)c3)CC2)C1 (centres undefined)	i	i	i	i	-13.2	nt	nt	nt
CCOc1ccc(OCc2ccc(C(=O)N3CCCC(C)C3)cc2)cc1 (centres undefined)	i	i	i	i	0.0	i	i	i
CCOc1ccc(NC(=O)CN(C)C(=O)c2c(C)nn(-c3ccc(F)cc3)c2Cl)cc1OCC	i	i	i	i	-17.8	nt	nt	nt
CCOc1ccccc1N(CC(=O)N1CCCCCC1)S(C)(=O)=O	i	i	i	i	-12.6	nt	nt	nt
CCCc1nc2nc(C)c(NS(=O)(=O)c3ccc([N+](=O)[O-])cc3)c(=O)n2[nH]1	i	i	i	i	-12.5	nt	nt	nt
COCCNCC(=O)Nc1nc(C)cs1	nt	nt	nt	i	nt	nt	nt	nt
O=C(Cc1ccccc1F)NNC(=O)c1ccncc1	i	i	i	i	-10.3	nt	nt	nt
CC(C)OCCCNC(=O)C1CCN(S(=O)(=O)N2CCCC2)CC1	i	i	-8.1*	i	-20.6	i	i	i
COc1ccc(Cl)cc1NC(=O)CN(C)C(C)C(=O)NCC1CCCCC1 (centres undefined)	i	i	i	i	-15.8	nt	nt	nt
CCN(C(=O)c1ccc2c(SCC(=O)O)c3c(nc2c1)CCC3)c1cc(Cl)ccc1OC	i	i	i	i	-2.5	nt	nt	nt
Cc1sc(NC(=O)c2ccccc2)c(C(=O)c2ccccc2)c1C	i	i	i	i	-9.7	i	i	i
COc1ccc(OC)c(NC2=C(Cl)C(=O)N(Cc3ccccc3)C2=O)c1	i	i	i	i	-10.7	nt	nt	nt
CC(OC(=O)c1cc(=O)[nH]c2ccccc12)C(=O)NCc1ccccc1 (centres undefined)	i	i	i	i	-12.5	nt	nt	nt
Cc1cs/c(=N\N=C\c2cccc([N+](=O)[O-])c2)n1Cc1ccco1	i	i	i	i	-6.8	nt	nt	nt
CCCC(=O)Nc1nc(C)c(-c2csc(Nc3cc(OC)ccc3OC)n2)s1	i	i	-16.5*	i	-12.6	i	i	i
CN(CC(=O)Nc1ccc(Cl)cc1)C(=O)CCc1nc2sc3c(c2c(=O)[nH]1)CCCC3	i	i	i	i	-8.9	nt	nt	nt
Cc1noc(C)c1C(=O)N1CCCC(C(=O)c2ccc(Cl)cc2)C1 (centres undefined)	i	i	i	i	-11.7	nt	nt	nt
COc1cccc(/C=N/NC(=O)c2nc(-c3ccccc3)cc(-c3ccccc3)n2)c1	i	i	-8.54*	i	-20.2	34.0%*	i	i
CCOC(=O)c1c(C)[nH]c(N=Nc2ccccc2C)c1C	i	i	-9.37*	i	-7.3	51.5%*	i	i
COc1ccccc1-c1nnc(SCC(=O)Nc2ccc(S(N)(=O)=O)cc2)n1C	i	i	i	i	-4.7	nt	nt	nt
CCc1ccc(-c2cc(C)no2)cc1S(=O)(=O)N1CCN(c2cccc(C)c2C)CC1	i	i	i	i	-10.1	nt	nt	nt
COc1cc(OC)nc(Oc2ccccc2C(=O)Oc2ccc(F)cc2Cl)n1	i	i	-9.14*	i	2.8	59.0%*	i	39.0%*
O=S(=O)(c1ccc(SCc2ccc(Cl)cc2)nc1)N1CCCC1	nt	nt	nt	i	nt	nt	nt	nt
O=C(C/C=N/OCc1ccccc1F)c1cnc(-c2ccc(Cl)cc2)s1	i	i	i	i	-8.2	i	i	i

Assay outcomes (PubChem BioAssay)
